Only some compounds are listed: those with a hit (about 4.3% of all), similar ones and a draw of the others.
CR mimetic SO: reduction of superoxide in aged yeast, primary screen, HTS | S. cerevisiae aged cells, superoxide DHE fluorescence; hits give low values | superoxide response (% of plate mean), % at 10 µM | hit rate 0.18% among 330,000;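 active = superoxide response under a set limit, about three screen SD below normal, cut at about 65% in these data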;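 note: yeast aged for seven days with compound at 30 °C before DHE staining; 100% = average MFI of all compound-treated wells on the plate with controls excluded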
SR-BI HDL uptake: inhibitors of SR-BI mediated HDL lipid uptake, primary screen, ldlA[mSR-BI] cells, fluorescence, single point; Scavenger receptor class B member 1 (Mus musculus), Q61009; ldlA[mSR-BI] CHO cells, DiI-HDL uptake fluorescence, 3 h; inhibition, % at 12.5 µM; hit rate 0.96% among 320,000;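 active = mean replicate inhibition of at least 70% and a set share of replicates each scoring 70 or more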;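 note: 0% = median of neutral control wells and 100% = median of positive control wells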
Target sequence (Q61009 whole entry, looked up): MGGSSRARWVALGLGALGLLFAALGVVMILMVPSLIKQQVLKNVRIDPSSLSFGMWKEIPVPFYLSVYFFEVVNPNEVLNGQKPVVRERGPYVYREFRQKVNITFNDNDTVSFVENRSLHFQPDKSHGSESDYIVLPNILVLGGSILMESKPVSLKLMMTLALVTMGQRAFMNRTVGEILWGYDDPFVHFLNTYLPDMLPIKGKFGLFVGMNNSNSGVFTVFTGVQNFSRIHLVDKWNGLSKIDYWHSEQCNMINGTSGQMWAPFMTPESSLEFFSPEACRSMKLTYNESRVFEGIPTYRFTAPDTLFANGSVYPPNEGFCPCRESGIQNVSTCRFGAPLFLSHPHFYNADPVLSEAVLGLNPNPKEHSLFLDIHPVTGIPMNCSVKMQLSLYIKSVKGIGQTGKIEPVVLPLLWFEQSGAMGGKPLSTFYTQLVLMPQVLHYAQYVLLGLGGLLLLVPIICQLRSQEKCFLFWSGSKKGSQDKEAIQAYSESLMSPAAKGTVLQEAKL
AHR act: AHR activators, primary screen, cell-based, luminescence, luciferase reporter, human. activation, % at 5 µM. AHR-responsive luciferase reporter cells. hit rate 2.5% among 320,000; in the data active = activation above about 47%;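 note: 0% = vehicle wells and 100% = reference agonist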
Hep lipid drop: inhibitors of hepatocyte lipid droplet formation, primary screen, imaging, high-throughput imaging, BODIPY stain; inhibition, % at 6.5 µM; AML12 mouse hepatocytes, oleate lipid droplets; AID 1656, 2009; hit rate 0.4% among 240,000;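 active = lipid droplet intensity inhibited by at least 50%, with more than 500 cells counted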
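Assay system: AML12 hepatocytes (mouse) / Also added: 100 µM oleic acid challenge / Times: overnight treatment with compound plus oleate / Detection: high-content imaging of BODIPY-stained droplets and DAPI nuclei / Evaluation: % inhibition of lipid droplet signal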
SR-BI DiI-HDL act: activators of SR-BI mediated DiI-HDL uptake, primary screen, ldlA[mSR-BI] CHO cells, DiI fluorescence; 3 h; 100 = double the neutral-control signal; activation, % at 12.5 µM; AID 504775, 2011; hit rate 0.096% among 320,000;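 active = mean replicate activation of at least 60% and every replicate at or above 60%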;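 note: 0% = median plate neutral-control signal and 100% = twice that signal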
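System: CHO ldlA[mSR-BI] cells / Medium: HEPES-buffered (25 mM, pH 7.4) F12 plus 0.5% BSA / Probe or stimulus: labelled HDL, 10 µg/mL / Doses: single compound concentration, delivered by pin transfer / Schedule: 3 h, 37 °C / Measured by: DiI fluorescence, bottom read / Measure: cell-associated DiI fluorescence as measure of HDL uptake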
SMARCA2 activ: SMARCA2 (BRM) function activators, primary screen, cell-based, luminescence, high throughput; hit rate 1% among 370,000; AID 652017, 2013; activation, % at 9.1 µM; MG213 cells, MMTV-luciferase reporter, dexamethasone, overnight; in the data active = activation above about 7.8%;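 note: 0% = vehicle wells and 100% = reference activator wells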
An asterisk follows results filed as active; · = not tested or not shown.

SMILES | CR mimetic SO | SR-BI HDL uptake | AHR act | Hep lipid drop | SR-BI DiI-HDL act | SMARCA2 activ
O=S(=O)(c1ccc(NC(=S)NN=Cc2ccccc2O)cc1)N1CCCCC1 | · | 91.8* | · | · | -91.8 | -4.5
Cc1c(Br)c(-c2n[nH]c(=S)n2Cc2ccco2)nn1C | 88.6 | 10.2 | 2.5 | 0.5 | -10.2 | -4.9
CC1=Nc2ccccc2/C1=C/c1sc(=N)n(-c2nccs2)c1O | 115.7 | 20.2 | 73.3* | · | -20.2 | ·
Cn1ccc(NC(=O)c2ccc(Cl)cc2)n1 | 99.8 | -1.8 | -0.8 | · | 1.8 | -0.5
O=C(NNC(=O)c1ccccc1O)c1ccc(Cl)cc1 | 102.8 | 88.0* | -1.6 | · | -88.0 | 0.4
N#C/C(=C/c1ccc(N2CCOCC2)o1)c1ccc(Cl)cc1 | 129.9 | 85.4* | 4.2 | · | -85.4 | 5.9
O=[N+]([O-])c1ccc(Sc2nc3ccccc3[nH]2)c(Cl)c1 | · | · | · | · | · | -0.8
COC(=O)[C@]12C[C@H](CC(=O)NCC3CCCCC3)C(=O)N(Cc3cccc4ccccc34)C1=C[C@H](C1CCCC1)O[C@@H]2C | · | · | · | · | · | 4.0
O=C(N/N=C/c1ccc([N+](=O)[O-])o1)c1cn(-c2ccccc2)nc1-c1ccccc1 | 125.2 | 83.7* | 21.0 | 6.1 | -83.7 | -0.6
CSc1ccccc1C(=O)NC(C)c1ccc(-n2ccnc2)cc1 (configuration not stated) | 80.9 | 3.9 | 67.1* | -17.2 | -3.9 | -1.4
COc1ccc(-n2c(N)c(-c3nc4ccccc4n3C)sc2=S)cc1 | 95.7 | -0.1 | 23.4 | -2.1 | 0.1 | 3.7
CCN(CC)c1ccc(/C=N/NC(=O)c2cccc(S(=O)(=O)N3CCOCC3)c2)c(O)c1 | 96.5 | 113.7* | 11.4 | -5.8 | -113.7 | -3.5
COc1ccc(C(C#N)N2N=C(C)CC2c2ccccc2)cc1OC (configuration not stated) | 99.8 | 7.6 | 0.1 | · | -7.6 | 0.1
COc1ccc(C2CC3(CC(C)(C)NC(=O)N3)Oc3cc(O)ccc32)cc1 (configuration not stated) | 89.6 | -13.7 | -0.9 | · | 13.7 | -5.9
C[C@@H](NC(=O)C[C@H]1CC[C@H]2[C@@H](COc3ccc(NC(=O)Nc4ccccc4)cc3C(=O)N2C)O1)c1ccccc1 | · | · | · | · | · | -5.7
Cn1ccsc1=NC(=O)c1ccc(Cl)c([N+](=O)[O-])c1 | 98.4 | 19.2 | 68.0* | -5.0 | -19.2 | 3.6
Cc1cccc(C(=O)Nc2ccc(C(=O)N/N=C/c3ccc4c(c3)OCO4)cc2)c1 | 99.4 | 85.3* | 1.8 | -3.2 | -85.3 | -3.6
O=C(CSc1nnc(-c2ccc(Cl)cc2)n1C1CCCCC1)NN=Cc1c(O)ccc2ccccc12 | · | · | · | · | · | -5.1
COC(=O)C1=C(C)N(C)C(=NCc2ccccc2)NC1c1ccc(F)cc1 (configuration not stated) | · | · | · | · | · | -5.9
O=C(c1cnc2n(c1=O)CCS2)N1CCN(C(c2ccccc2)c2ccc(Cl)cc2)CC1 (configuration not stated) | 95.8 | -2.3 | 2.3 | · | 2.3 | ·
CCCn1c(SCC(=O)c2c(C)[nH]c(C)c2C(=O)OCC)nc2ccccc21 | 90.1 | 18.4 | 25.7 | 19.9 | -18.4 | 0.1
CC(=O)Nc1cc2nc3ccccc3oc-2cc1=O | · | · | · | · | · | 0.2
C/C(=N\NC(=O)c1cccc(N/N=C(\C)c2ccncc2)c1)c1ccncc1 | 94.6 | 60.6 | 66.7* | 13.1 | -60.6 | 6.4
CC(=O)Nc1cccc(-c2csc(Nc3ccc(Cl)cn3)n2)c1 | 101.4 | 59.8 | 10.8 | 10.7 | -59.8 | 2.9
O=C(NNC(=O)c1ccccc1OCc1ccc(F)cc1)c1ccccc1O | 114.1 | 124.6* | · | -17.4 | -124.6 | -1.6
CC(C)n1cnc2c(Nc3cccc(Cl)c3)nc(NCCCO)nc21 | 109.9 | -19.3 | 68.9* | 2.9 | 19.3 | 3.2
COc1cccc(NC(=O)N2CCc3ccccc3C2)c1 | 92.5 | -9.5 | 41.1 | 1.2 | 9.5 | 0.7
CCOC(=O)Cc1csc(NC(=O)Nc2cccc(OC)c2)n1 | 59.4* | 28.7 | 1.8 | 3.2 | -28.7 | -1.6
CC(C)n1c(-c2ccc(N(C)C)cc2)nc2ccccc21 | 104.1 | 87.6* | 19.1 | · | -87.6 | 3.0
O=C(NNC(=O)c1cccs1)c1ccc(Cl)cc1 | 109.9 | -6.5 | -3.8 | -2.7 | 6.5 | 0.8

Source: PubChem BioAssay (several laboratories)
